{"source": "paper PMC4445693", "about": "(Clinical Pharmacology : Advances and Applications, 2015)", "key": {"[1]": {"test": "Single-dose plasma and skin-tissue pharmacokinetics of daptomycin in rats", "format": "in vivo, rat", "in_short": "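Rats (10 weeks), scalp depilated, sevoflurane-anaesthetised; test compound 10 mg/mL in saline s.c. Blood and 10×15 mm scalp skin sampled 1, 3, 5, 8, 12 h (3/time point); skin homogenised in 9 vol 1% phosphate buffer pH 6.0, extracted 4°C 18 h. Acetonitrile precipitation, mefenamic acid internal standard; C8 HPLC, UV 214 nm. Cmax/Tmax observed; AUC, MRT by trapezoidal rule; mean ± SD.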"}, "[2]": {"conditions": "cited from earlier work"}, "[3]": {"conditions": "human plasma; cited from earlier work"}, "[4]": {"conditions": "cited from earlier work; for AUC24 h in plasma: rat"}, "[5]": {"conditions": "male, Wistar, rat, plasma, sc, 50 mg/kg, SD"}}, "note": "Read-outs that look alike come from different tables or passages of the source."}
{"smiles": "CCCCCCCCCC(=O)N[C@@H](Cc1c[nH]c2ccccc12)C(=O)N[C@H](CC(N)=O)C(=O)N[C@@H](CC(=O)O)C(=O)N[C@@H]1C(=O)NCC(=O)N[C@@H](CCCN)C(=O)N[C@@H](CC(=O)O)C(=O)N[C@H](C)C(=O)N[C@@H](CC(=O)O)C(=O)NCC(=O)N[C@H](CO)C(=O)N[C@@H]([C@H](C)CC(=O)O)C(=O)N[C@@H](CC(=O)c2ccccc2N)C(=O)O[C@@H]1C", "note": "[daptomycin]", "values": [{"measurement": "Tmax skin tissue", "setting": "[1]; male Wistar rats, single subcutaneous 50 mg/kg, skin tissue", "value": 3.0, "unit": "h"}, {"measurement": "Tmax", "setting": "[1]; male, Wistar, rat, plasma, sc, 50 mg/kg", "value": 3, "unit": "h"}, {"measurement": "AUC(0-inf)", "setting": "[1]; [5]", "value": "812 ± 31.9", "unit": "µg·h/mL"}, {"measurement": "Cmax", "setting": "[1]; [5]", "value": "176 ± 6.3", "unit": "µg/mL"}, {"measurement": "MRT", "setting": "[1]; [5]", "value": "2.28 ± 0.33", "unit": "h"}, {"measurement": "half-life", "setting": "[1]; [5]", "value": "94.8 ± 13.8", "unit": "min"}, {"measurement": "Protein binding in rat serum", "setting": "[2]", "value": 89.3, "unit": "%"}, {"measurement": "Plasma protein binding in humans", "setting": "[3]", "value": 92, "unit": "%"}, {"measurement": "t½", "setting": "[4]; rat plasma, previous studies", "value": "1.6 to 2.9", "unit": "h"}, {"measurement": "AUC24 h in plasma", "setting": "[4]; intraperitoneal dose of 30 mg/kg/day", "value": 558, "unit": "µg·h/mL"}, {"measurement": "AUC24 h in plasma", "setting": "[4]; subcutaneous dose of 40 mg/kg/day", "value": 605, "unit": "µg·h/mL"}]}
